Assay results published in ChEMBL document CHEMBL2412964, “Discovery of novel tetrahydro-pyrazolo [4,3-c] pyridines for the treatment of neuropathic pain: synthesis and neuropharmacology” (Eur J Med Chem, 2013).
pIC50: −log10 of the molar value. Activity calls are given as the source filed them.

Tests used:
[1] = system: Rattus norvegicus; test: Antinociceptive activity in ip dosed Wistar rat chronic constriction injury model assessed as reversal of cold allodynia after 30 mins; assay type: functional; conditions: 0.5 h
Method in brief: (§1)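 Wistar rats (200–250 g) with nerve injury, compounds i.p. in 30% v/v PEG 400; dose–response curves in each sensory test (spontaneous pain and cold allodynia as paw withdrawal duration; tactile allodynia and hyperalgesia as withdrawal threshold). ED50 linearly interpolated between doses just above and below 50% response; time of peak effect recorded.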

[2] = species: Rattus norvegicus; test: Neuroprotective activity in Wistar rat chronic constriction injury model assessed as inhibition of nitric oxide production in sciatic nerve after 2 hrs by Griess method relative to control; assay type: functional
Method in brief: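 Wistar rats of either sex (200-250 g) with chronic constriction of the left sciatic nerve. On day 9 post-injury, compound given i.p. in 30% v/v PEG 400; tissue taken 2 h after dosing. Nitrate reduced to nitrite, nitrite measured colorimetrically with Griess reagent against a standard curve. Results expressed as percentage of vehicle-treated control; n = 4.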

[3] = system: Rattus norvegicus; test: Antinociceptive activity in Wistar rat partial sciatic nerve ligation model assessed as reversal of cold allodynia at 100 mg/kg, ip after 30 mins (reference value: 4.1 +/- 1.0%); assay type: functional; conditions: route intraperitoneal
[4] = system: Rattus norvegicus; test: Antinociceptive activity in Wistar rat partial sciatic nerve ligation model assessed as reversal of mechanical allodynia at 100 mg/kg, ip after 60 mins (reference value: 2.8 +/- 0.3%); assay type: functional; conditions: route intraperitoneal
[5] = system: Mus musculus; test: Anticonvulsant activity in ip dosed Swiss albino mouse assessed as protection against picrotoxin-induced seizure administered 30 mins prior to picrotoxin-challenge measured after 4 hrs; assay type: functional; conditions: read-out: MED
Method in brief: (§2)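 Mice, either sex, 20-25 g, given compound i.p. at 30, 100 and 300 mg/kg. Thirty minutes later, picrotoxin 3.15 mg/kg was injected s.c. in 0.01 mL/g body weight. Animals were isolated and watched for 45 min for a threshold convulsion, and protection was scored as its absence. Examined at 0.5 and 4 h. Value reported is the minimum dose active in half or more of the mice (n = 3).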

[6] = system: Mus musculus; test: Antiinflammatory activity in Swiss albino mouse assessed as inhibition of LPS-induced TNFalpha production at 100 mg/kg, ip administered 30 mins prior to LPS-challenge measured after 90 mins by ELISA relative to control; assay type: functional; conditions: route intraperitoneal
Method in brief: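 Swiss albino mice (20–25 g, either sex) dosed i.p. with 100 mg/kg in 10 mL/kg; LPS 1.0 mg/kg in sterile PBS i.p. given 30 min later. Blood taken 90 min after LPS, plasma TNF measured by ELISA, expressed as % inhibition versus vehicle-treated control; n = 4, one-way ANOVA with Dunnett's test.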

[7] = system: Rattus norvegicus; test: Antinociceptive activity in ip dosed Wistar rat chronic constriction injury model assessed as reversal of tactile allodynia after 30 mins; assay type: functional; conditions: 0.5 h; method in brief: as §1
[8] = system: Rattus norvegicus; test: Antinociceptive activity in ip dosed Wistar rat partial sciatic nerve ligation model assessed as reversal of spontaneous pain response after 30 mins; assay type: functional; conditions: 0.5 h; method in brief: as §1
[9] = system: Rattus norvegicus; test: Antinociceptive activity in Wistar rat chronic constriction injury model assessed as reversal of spontaneous pain response at 100 mg/kg, ip after 120 mins (reference value: 4.5 +/- 0.2%); assay type: functional; conditions: route intraperitoneal
[10] = system: Rattus norvegicus; test: Antinociceptive activity in Wistar rat chronic constriction injury model assessed as reversal of spontaneous pain response at 100 mg/kg, ip after 30 mins (reference value: 8.9 +/- 4.6%); assay type: functional; conditions: route intraperitoneal
[11] = target: Cannabinoid receptor 1 (Rattus norvegicus, UniProt P20272); test: Displacement of [3H]CP55940 from CB1 receptor in rat brain homogenate after 90 mins; assay type: tissue-based
Cannabinoid receptor 1, sequence (P20272 whole entry): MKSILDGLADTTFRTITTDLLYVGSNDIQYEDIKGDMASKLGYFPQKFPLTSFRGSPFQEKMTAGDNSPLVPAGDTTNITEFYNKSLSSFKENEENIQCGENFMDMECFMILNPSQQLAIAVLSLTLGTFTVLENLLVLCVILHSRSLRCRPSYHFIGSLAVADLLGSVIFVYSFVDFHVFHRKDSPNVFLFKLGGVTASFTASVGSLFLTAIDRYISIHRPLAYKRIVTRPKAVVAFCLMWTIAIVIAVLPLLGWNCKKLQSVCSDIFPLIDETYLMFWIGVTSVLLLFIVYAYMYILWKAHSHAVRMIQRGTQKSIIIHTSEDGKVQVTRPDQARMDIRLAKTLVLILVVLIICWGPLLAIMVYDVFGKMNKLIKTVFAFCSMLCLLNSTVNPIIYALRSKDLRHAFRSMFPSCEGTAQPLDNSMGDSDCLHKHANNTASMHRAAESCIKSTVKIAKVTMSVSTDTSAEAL
Method in brief: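 Rat brain (CB1) or spleen (CB2) membranes, homogenized in tris/NaCl/MgCl2 pH 7.4, competed against 0.5 nM [3H]CP55940 in 50 mM Tris-HCl, 2 mM EDTA, 5 mM MgCl2, 0.2 mg/mL BSA, pH 7.4; 90 min incubation. Nonspecific binding with 1 µM WIN (CB1) or 1 µM SR144528 (CB2); triplicates averaged.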

[12] = system: Radical scavenging activity; test: Antioxidant activity assessed as DPPH radical scavenging activity after 20 mins […]; assay type: functional
Method in brief: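 Compounds mixed with methanolic DPPH (final 300 µM) in microplate; after 20 min absorbance at 517 nm read; methanolic DPPH as control. % scavenging = (A DPPH − A DPPH+compound)/A DPPH × 100; dose–response curve used for IC50.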

[13] = system: Rattus norvegicus; test: Antinociceptive activity in Wistar rat partial sciatic nerve ligation model assessed as reversal of tactile allodynia at 100 mg/kg, ip after 120 mins relative to control; assay type: functional; conditions: route intraperitoneal
[14] = system: Rattus norvegicus; test: Antinociceptive activity in ip dosed Wistar rat chronic constriction injury model assessed as reversal of spontaneous pain response after 30 mins; assay type: functional; conditions: 0.5 h; method in brief: as §1
[15] = system: Rattus norvegicus; test: Antinociceptive activity in Wistar rat partial sciatic nerve ligation model assessed as reversal of spontaneous pain response at 100 mg/kg, ip after 120 mins (reference value: 1.2 +/- 0.1%); assay type: functional; conditions: route intraperitoneal
[16] = system: Rattus norvegicus; test: Antinociceptive activity in ip dosed Wistar rat partial sciatic nerve ligation model assessed as reversal of tactile allodynia after 60 mins; assay type: functional; conditions: 1 h; method in brief: as §1
[17] = system: Mus musculus; test: Antinociceptive activity in Swiss albino mouse assessed as inhibition of formalin-induced flinching at 100 mg/kg administered 30 mins prior to test measured up to 5 mins relative to control; assay type: functional
[18] = system: Rattus norvegicus; test: Antinociceptive activity in ip dosed Wistar rat chronic constriction injury model assessed as reversal of mechanical allodynia after 30 mins; assay type: functional; conditions: 0.5 h; method in brief: as §1
[19] = system: Rattus norvegicus; test: Antinociceptive activity in Wistar rat chronic constriction injury model assessed as reversal of cold allodynia at 100 mg/kg, ip after 120 mins (reference value: 5.4 +/- 1.9%); assay type: functional; conditions: route intraperitoneal
[20] = system: Rattus norvegicus; test: Antinociceptive activity in Wistar rat partial sciatic nerve ligation model assessed as reversal of cold allodynia at 100 mg/kg, ip after 120 mins (reference value: 1.5 +/- 0.5%); assay type: functional; conditions: route intraperitoneal
[21] = system: Rattus norvegicus; test: Antinociceptive activity in ip dosed Wistar rat partial sciatic nerve ligation model assessed as reversal of cold allodynia after 30 mins; assay type: functional; conditions: 0.5 h; method in brief: as §1
[22] = system: Rattus norvegicus; test: Antinociceptive activity in Wistar rat partial sciatic nerve ligation model assessed as reversal of spontaneous pain response at 100 mg/kg, ip after 60 mins (reference value: 2.9 +/- 0.3%); assay type: functional; conditions: route intraperitoneal
[23] = system: Rattus norvegicus; test: Antinociceptive activity in Wistar rat chronic constriction injury model assessed as reversal of mechanical allodynia at 100 mg/kg, ip after 120 mins (reference value: 5.3 +/- 0.5%); assay type: functional; conditions: route intraperitoneal
[24] = system: Rattus norvegicus; test: Antinociceptive activity in ip dosed Wistar rat chronic constriction injury model assessed as reversal of cold allodynia after 60 mins; assay type: functional; conditions: 1 h; method in brief: as §1
[25] = system: Rattus norvegicus; test: Antinociceptive activity in ip dosed Wistar rat chronic constriction injury model assessed as reversal of mechanical allodynia after 60 mins; assay type: functional; conditions: 1 h; method in brief: as §1
[26] = system: Mus musculus; test: Anticonvulsant activity in Swiss albino mouse assessed as protection against picrotoxin-induced seizure at 300 mg/kg, ip administered 30 mins prior to picrotoxin-challenge measured after 4 hrs; assay type: functional, organism-based; set-up: dose 300 mg/kg; method in brief: as §2
[27] = system: Rattus norvegicus; test: Antinociceptive activity in ip dosed Wistar rat partial sciatic nerve ligation model assessed as reversal of cold allodynia after 60 mins; assay type: functional; conditions: 1 h; method in brief: as §1
[28] = system: Rattus norvegicus; test: Antinociceptive activity in ip dosed Wistar rat partial sciatic nerve ligation model assessed as reversal of tactile allodynia after 120 mins; assay type: functional; conditions: 2 h; method in brief: as §1
[29] = system: Rattus norvegicus; test: Antinociceptive activity in ip dosed Wistar rat chronic constriction injury model assessed as reversal of spontaneous pain response after 60 mins; assay type: functional; conditions: 1 h; method in brief: as §1
[30] = system: Rattus norvegicus; test: Antinociceptive activity in ip dosed Wistar rat partial sciatic nerve ligation model assessed as reversal of tactile allodynia after 30 mins; assay type: functional; conditions: 0.5 h; method in brief: as §1

Row | SMILES | inhibition (INH) [2] | Activity [3] | Activity [4] | minimal effective dose [5] | inhibition in vivo at 100 mg/kg [6] | ED50 [7] | ED50 [8] | Activity [9] | Activity [10] | pIC50 [11] | pIC50 [12] | Activity [13] | Activity [15] | inhibition in vivo at 100 mg/kg [17] | Activity [19] | Activity [20] | Activity [22] | Activity [23] | ED50 [24] | ED50 [25] | further results
1 | CCN1CCc2c(c(C(C)(C)C)nn2C(=O)Nc2ccc(Br)cc2)C1 | 47.8% | 55.4% | 53.6% | 100 mg/kg | 86.4% | 23.8 mg/kg | 29 mg/kg | 83.2% | 90.6% | 7.30 | 4.09 | 44.9% | 43.1% | 0% | 56.9% | 48.2% | 55.7% | 65.3% |  |  | ED50 [1]: 41.4 mg/kg; ED50 [14]: 27.3 mg/kg; ED50 [16]: 37.5 mg/kg; ED50 [18]: 37.3 mg/kg; ED50 [21]: 68 mg/kg
2 | CCN1CCc2c(c(C(C)(C)C)nn2C(=O)Nc2ccc(C)cc2C)C1 | 65.4% | 62.1% | 56.3% |  | 58.9% |  | 7.4 mg/kg | 89.5% | 85.4% | < 6.00 | 3.87 | 88.4% | 64.2% | 15.7% | 40.4% | 38.2% | 67.3% | 67.5% | 29.8 mg/kg | 25.7 mg/kg | Activity [26]: inactive; ED50 [27]: 44.4 mg/kg; ED50 [28]: 36.1 mg/kg; ED50 [29]: 15.5 mg/kg
3 | CCN1CCc2c(c(C(C)(C)C)nn2C(=O)Nc2c(C)cccc2C)C1 | 68.7% | 58.3% | 57.7% | 100 mg/kg | 77.6% | 21.7 mg/kg | 8.1 mg/kg | 88.5% | 95% | < 6.00 | 3.99 | 46.6% | 57.8% | 15.7% | 18.8% | 10.4% | 78.3% | 78.9% | 37.4 mg/kg | 38.3 mg/kg | ED50 [30]: 24.9 mg/kg; ED50 [27]: 65.8 mg/kg; ED50 [29]: 10.4 mg/kg
